Laboratory results as given in ChEMBL document CHEMBL1124947, “Cationic antiprotozoal drugs. Trypanocidal activity of 2-(4'-formylphenyl)imidazo[1,2-a]pyridinium guanylhydrazones and related derivatives of quaternary heteroaromatic compounds” (J Med Chem, 1990).

What was measured:
Format in all cases: functional
Mus musculus [1] = assay: Trypanocidal Activity at I.C.E. value 0.30 when administered perorally.
Mus musculus [2] = assay: Trypanocidal Activity at I.C.E. value 0.85 when administered subcutaneously.
Method in brief: (§1)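 Mice, in groups of five per dose, were given a standard inoculum of blood-stage T. rhodesiense that is lethal to all untreated controls, then dosed subcutaneously. Usually 11 dose levels were used (2^n × 0.42 mg/kg).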

Mus musculus [3] = assay: Trypanocidal Activity at I.C.E. value 0.24 when administered perorally.
Mus musculus [4] = assay: Trypanocidal Activity at I.C.E. value 0.75 when administered subcutaneously.; method in brief: as §1
Mus musculus [5] = assay: Trypanocidal Activity at I.C.E. value 0.20 when administered subcutaneously.
Mus musculus [6] = assay: Trypanocidal Activity at I.C.E. value 0.36 when administered perorally.
Mus musculus [7] = assay: Trypanocidal Activity at I.C.E. value 0.32 when administered subcutaneously.
Method in brief: (§2)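 Blood-stage T. rhodesiense infection came from a standard inoculum lethal to all untreated mice. Drug was given by subcutaneous injection to groups of five mice. Survival beyond 30 days counted as cure. […] Sub-curative doses scored 0, and data were normalized at each dose.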

Mus musculus [8] = assay: Trypanocidal Activity at I.C.E. value 0.43 when administered perorally.
Mus musculus [9] = assay: Trypanocidal Activity at I.C.E. value 0.70 when administered perorally.
Mus musculus [10] = assay: Trypanocidal Activity at I.C.E. value 0.54 when administered subcutaneously.; method in brief: as §2
Mus musculus [11] = assay: Trypanocidal Activity at I.C.E. value 0.81 when administered subcutaneously.; method in brief: as §1
Mus musculus [12] = assay: Trypanocidal Activity at I.C.E. value 0.61 when administered perorally.
Mus musculus [13] = assay: Trypanocidal Activity at I.C.E. value 0.93 when administered subcutaneously.; method in brief: as §1

In the case of `Cc1ccc(S(=O)(=O)O)cc1.Cc1ccc(S(=O)(=O)[O-])cc1.Cc1cccc2n1cc(/C=C/c1ccc(/C=N/NC(=N)N)cc1)[n+]2C`, the CD50 (Mus musculus [1]) is reported as 53 mg/kg and the CD50 (Mus musculus [2]) is reported as 0.4 mg/kg.

For `Br.Cc1cccc2n1cc(COc1ccc(/C=N/NC(=N)N3CCCC3)cc1)[n+]2C.[Br-]`, the CD50 (Mus musculus [3]) was 53 mg/kg and the CD50 (Mus musculus [4]) was 0.4 mg/kg.

`Br.CN(C)C(=N)N/N=C/c1ccc(-c2c([N+](=O)[O-])n3ccccc3[n+]2C)cc1.[Br-]` gave a CD50 (Mus musculus [5]) of 0.8 mg/kg and a CD50 (Mus musculus [6]) of 53 mg/kg.

Work on `Br.C[n+]1c(-c2ccc(/C=N/NC(=N)N)cc2)c(Br)n2ccccc21.[Br-]` yielded a CD50 (Mus musculus [7]) of 1.6 mg/kg and a CD50 (Mus musculus [8]) of 26 mg/kg.

With `Br.C[n+]1c(-c2ccc(/C=N/NC(=N)N3CCCC3)cc2)cn2ccsc21.[Br-]` the CD50 (Mus musculus [9]) was 3.3 mg/kg and the CD50 (Mus musculus [10]) was 0.1 mg/kg.

`Br.Cc1ccc2n(c1)cc(COc1ccc(/C=N/NC(=N)N)cc1)[n+]2C.[Br-]` was tested, and the CD50 (Mus musculus [11]) was 0.2 mg/kg and the CD50 (Mus musculus [12]) was 6.6 mg/kg.

Molecule `CCSc1ccc2n(c1)cc(-c1ccc(/C=N/NC(=N)N)cc1)[n+]2C.Cc1ccc(S(=O)(=O)O)cc1.Cc1ccc(S(=O)(=O)[O-])cc1` has a CD50 (Mus musculus [13]) of 0.1 mg/kg.
